The subject of one assay is acpP^91::gfp RNA. Nature of the assay: In vitro translation of acpP::gfp RNA, western blot of AcpP1-17-GFP. As to conditions: 10-molar excess of PPNA over template RNA; performed two times; listed as (KFF)3K-acpP. The assay is classed as biochemical, Escherichia coli. An outline of the steps:
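Target-gene fragment fused to gfp by overlap PCR, then T7 in vitro transcribed (3 h 45 min, 37°C; then DNase) and checked on 6% PAA/7 M urea gels. Heat-denatured RNA (1 pmol, 100 nM final) was pre-incubated with test compound at 37°C for 5 min. It was then translated in PURExpress for 2 h at 37°C. Water served as control. Analysis: 12% SDS-PAGE, anti-GFP western, Ponceau loading check, ImageJ signal relative to control.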

Assay [1] deals with UPEC 536. Nature of the assay: Minimal inhibitory concentration. The assay is classed as cell-based, Escherichia coli. Conditions: (KFF)3K-conjugated 10mer PNAs at concentrations ≤10 μM, 24 h.
The subject of assay [2] is UPEC 536. The experiment in a line: Killing time kinetics. It is filed as cell-based, Escherichia coli. Conditions: 1.25 μM, UPEC 536 10^5 cfu/ml, within 24 h.

For the sequence KFFKFFKFFK [acpP 10mer PPNA], in the assay on acpP^91::gfp RNA, the “effect on in vitro synthesis of AcpP1-17-GFP” value was “substantially inhibited”. On to KFFKFFKFFK [csrA 10mer PPNA], for which, in the assay with UPEC 536 [1], the “growth inhibition of UPEC 536” value was “did not trigger complete growth inhibition”.

Regarding KFFKFFKFFK [nusG 10mer PPNA], in the assay with UPEC 536 [1], the “growth inhibition of UPEC 536” value is listed as “did not trigger complete growth inhibition”.

As to KFFKFFKFFK [scrambled 10mer PPNA], the “abundance of living bacterial cells compared to the water control” value with UPEC 536 [2] is reported as “did not affect the abundance of living bacterial cells”. KFFKFFKFFK [yidC 10mer PPNA]: in the assay with UPEC 536 [1], the “growth inhibition of UPEC 536” value is reported as “did not trigger complete growth inhibition”.

The record behind these values is article PMC9226493 (Nucleic Acids Research, 2022).
